Assay results reported in paper PMC5586474 (Journal of the American Heart Association: Cardiovascular …, 2017).

Key:
[1] = system: α1‐AR; experiment: PE‐induced IP3 production; format: cell-based, human; conditions: 1 μmol/L PE; for effect of α1‐AR antagonist on PE‐induced IP3 production: antagonist 10 μmol/L, 30 minutes, 37°C, Figure 5E
[2] = molecular target: ACKR3 (Homo sapiens, UniProt P25106); experiment: PRESTO‐Tango β‐arrestin 2 recruitment assay for ACKR3; format: cell-based; conditions: HTLA cells, overnight, 37°C, n=3
[3] = system: rat mesenteric arteries; conditions: isolated mesenteric rat arteries; cited from earlier work
[4] = system: ACKR3:α1A‐AR; experiment: PLA, ACKR3:α1A‐AR interaction in hVSMCs; format: cell-based, human; conditions: peptide 10 μmol/L, 30 minutes, 37°C; vs vehicle; Figure 8B; n=3
Procedure, shortened: (§1)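 hVSMCs got vehicle or test peptide (10 μmol/L, 30 min, 37°C), were washed, fixed in 4% PFA (15 min, RT) and blocked overnight at 4°C in 3% BSA/PBS. Receptor‐specific primaries (1:500) ran 105 min at 37°C, then PLA probes (1:5) 60 min, ligation 30 min and amplification 100 min, all at 37°C. DAPI‐mounted spots were counted per cell from 10 images per condition per experiment.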

[5] = system: CXCR4:α1D‐AR; experiment: PLA, CXCR4:α1D‐AR interaction in hVSMCs; format: cell-based, human; conditions: peptide 10 μmol/L, 30 minutes, 37°C; vs vehicle; Figure 8B; n=3
Procedure, shortened: as §1

[6] = system: ACKR3:α1B‐AR; experiment: PLA, ACKR3:α1B‐AR interaction in hVSMCs; format: cell-based, human; conditions: peptide 10 μmol/L, 30 minutes, 37°C; vs vehicle; Figure 8B; n=3
Procedure, shortened: as §1

[7] = system: CXCR4:α1B‐AR; experiment: PLA, CXCR4:α1B‐AR interaction in hVSMCs; format: cell-based, human; conditions: peptide 10 μmol/L, 30 minutes, 37°C; vs vehicle; Figure 8B; n=3
Procedure, shortened: as §1

[8] = system: rat mesenteric arteries; experiment: Pressure myography, PE‐induced vasoconstriction of isolated mesenteric arteries; design: species or system rat (Sprague‐Dawley); conditions: TM peptide 100 μmol/L vs vehicle; 80 mm Hg; Figure 9G; n=3
Procedure, shortened: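 Mesenteric arteries from male Sprague-Dawley rats (isoflurane 3.5% anaesthesia) kept in bicarbonate salt buffer (130 mmol/L NaCl, 4.7 mmol/L KCl, 5.5 mmol/L d-glucose, 1.16 mmol/L CaCl₂), gassed 95% O₂/5% CO₂, 37°C. Vessels pressurized to 80 mm Hg, pretreated with vehicle or test peptide (10 or 100 μmol/L). Cumulative PE added to bath; dose-response curves fitted by nonlinear regression.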

[9] = system: ACKR3:CXCR4; experiment: PLA, ACKR3:CXCR4 interaction in hVSMCs; format: cell-based, human; conditions: peptide 10 μmol/L, 30 minutes, 37°C; vs vehicle; Figure 8B; n=3
Procedure, shortened: as §1

[10] = system: ACKR3:α1D‐AR; experiment: PLA, ACKR3:α1D‐AR interaction in hVSMCs; format: cell-based, human; conditions: peptide 10 μmol/L, 30 minutes, 37°C; vs vehicle; Figure 8B; n=3
Procedure, shortened: as §1

[11] = system: α1b‐AR; experiment: PRESTO‐Tango β‐arrestin 2 recruitment assay for α1b‐AR; format: cell-based; conditions: PE plus 10 μmol/L TM peptide; HTLA cells, overnight, 37°C; Figure 9C; n=3
Procedure, shortened: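 HTLA cells were transfected with the α1B‐AR‐Tango plasmid (1.5 μg, Lipofectamine 3000). The next day they were replated at 1×10⁵/well on poly‐L‐lysine and left to attach for ≥4 h. PE ± 10 μmol/L test peptide, made at twice final concentration in medium, was added 1:1 and incubated overnight at 37°C. Luminescence was read with Bright‐Glo in HBSS/20 mmol/L HEPES, as % of RLU at […].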

Chain of ACKR3 (P25106 whole entry): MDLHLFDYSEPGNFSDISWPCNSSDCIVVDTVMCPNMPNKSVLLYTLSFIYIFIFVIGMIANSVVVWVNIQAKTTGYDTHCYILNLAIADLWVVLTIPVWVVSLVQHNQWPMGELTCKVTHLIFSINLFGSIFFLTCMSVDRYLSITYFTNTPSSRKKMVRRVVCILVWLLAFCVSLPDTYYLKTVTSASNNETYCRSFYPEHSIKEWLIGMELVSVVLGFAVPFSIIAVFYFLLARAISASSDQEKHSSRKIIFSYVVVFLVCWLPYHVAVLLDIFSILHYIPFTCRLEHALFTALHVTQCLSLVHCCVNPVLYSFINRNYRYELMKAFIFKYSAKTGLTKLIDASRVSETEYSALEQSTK

Row | Compound | effect of α1‐AR antagonist on PE‐induced IP3 production ([1]; 5 minutes, n=3) | effect of TM peptide on PLA signals for ACKR3:α1A‐AR [4] | effect of TM peptide on PLA signals for CXCR4:α1D‐AR [5] | effect of TM peptide on PLA signals for ACKR3:α1B‐AR [6] | effect of TM peptide on PLA signals for CXCR4:α1B‐AR [7] | effect of TM peptide on PLA signals for ACKR3:CXCR4 [9] | effect of TM peptide on PLA signals for ACKR3:α1D‐AR [10] | further results
1 | COc1cc2nc(N3CCN(C(=O)c4ccco4)[C@H]4CCCC[C@H]43)nc(N)c2cc1OC (racemic) [cyclazosin, Cyclazosin] | could be inhibited |  |  |  |  |  |  | 
2 | COc1ccccc1N1CCN(CCN2C(=O)CC3(CCCC3)CC2=O)CC1 [BMY 7378] | could be inhibited |  |  |  |  |  |  | 
3 | CNC[C@H](O)c1cccc(O)c1 [PE, Phenylephrine] |  |  |  |  |  |  |  | increase of cellular IP3 concentrations on PE stimulation after NT siRNA ([1]; hVSMCs incubated with NT siRNA, Figure 5D, n=4): 4.8 fold; increase of cellular IP3 concentrations on PE stimulation ([1]; hVSMCs without siRNA, 5 minutes, Figure 2B, n=3): 5.3 fold
4 | Cc1ccc(N(CC2=NCCN2)c2cccc(O)c2)cc1 [phentolamine, Phentolamine] | could be inhibited |  |  |  |  |  |  | 
5 | CXCL11: natural ACKR3 agonist; chemokine, from Protein Foundry |  |  |  |  |  |  |  | EC50 ([2]; read-out: EC50 for β‐arrestin 2 recruitment to ACKR3, agonist, luminescence, Figure 2A, mean±SEM): 16.5 ± 4.9 nM
6 | CXCL12: natural ACKR3 agonist; cognate ligand of CXCR4 and ACKR3, from Protein Foundry |  |  |  |  |  |  |  | effect on PE‐induced vasoconstriction [3]: attenuates PE‐induced vasoconstriction; CXCL12 effect on PE‐induced signaling in the presence of the TM2 peptide ([1]; hVSMCs, TM2 10 μmol/L plus CXCL12 1 μmol/L, Figure 9E): did not enhance PE‐induced signaling
7 | DDDLHVTQCLSLVHCCVNPVLYSFIN [TM7] |  | significantly increased the number of PLA signals for ACKR3:α1A‐AR complexes | did not significantly affect signals | did not alter signals | did not significantly affect signals | reduced after incubation with all TM peptide analogs (TM2>TM4>TM7) | did not alter signals | effect of TM peptide on potency of PE to induce vasoconstriction (significance) [8]: P>0.05 versus vehicle
8 | VVCILWLLAFCVSLPDTYYLDD [TM4] |  | without affecting ACKR3:α1A/D‐AR interactions | did not affect signals for CXCR4:α1D‐AR complexes | reduced PLA signals for ACKR3:α1B‐AR complexes | increased signals for CXCR4:α1B‐AR complexes | reduced after incubation with all TM peptide analogs (TM2>TM4>TM7) | without affecting ACKR3:α1A/D‐AR interactions | effect of TM peptide on potency of PE to induce vasoconstriction (significance) [8]: P>0.05 versus vehicle
9 | YILNLAIADLWVVLTIPVWVVDDD [TM2] |  | did not affect signals for ACKR3:α1A‐AR complexes | did not affect signals for CXCR4:α1D‐AR complexes | significantly reduced PLA signals | increased signals for CXCR4:α1B‐AR complexes | reduced after incubation with all TM peptide analogs (TM2>TM4>TM7) | significantly reduced PLA signals | effect of TM peptide on PE‐induced β‐arrestin 2 recruitment to α1b‐AR [11]: did not inhibit β‐arrestin 2 recruitment to recombinant α1b‐AR on PE stimulation; activation of ACKR3 by TM peptide (β‐arrestin 2 recruitment) ([2]; peptide alone, Figure 9A): without intrinsic agonist activity within the tested range of concentrations
